Reference: ChEMBL document CHEMBL1124248, “Preparation and antischistosomal and antitumor activity of hycanthone and some of its congeners. Evidence for the mode of action of hycanthone” (1988)
Values joined by “and” are separate entries in the source; they are usually repeats but may differ in a detail not shown here. Identical values can stand only once.

Columns and labels:
Format in all cases: functional
Mus musculus [1] = assay: In vivo antitumor activity against p-388 lymphocytic leukemia in mice at 6.25 mg/kg (Duplicate value)
Summary of the method: (§1)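 Murine P388 lymphocytic leukemia model tested by the National Cancer Institute. Compound given once daily for 9 days; activity expressed as T/C.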

Schistosoma mansoni [2] = assay: Incorporation of 1.3 [3H]uridine in hycanthone(HC) resistant Schistosoma mansoni
Summary of the method: (§2)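 Adult HC-resistant S. mansoni were treated in vitro, and [3H]uridine incorporation by the worms was measured. Values are % of control. Concentrations are given in M × 10^6.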

Schistosoma mansoni [3] = assay: Day 50% survival of worms in culture of HC resistant Schistosoma mansoni
Summary of the method: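 Adult HC-resistant S. mansoni were exposed in vitro and kept in culture. The value is the day by which 50% of worms were dead. Cultures were ended at different times in different experiments. Concentrations are given in M × 10^6.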

Mus musculus [4] = assay: In vivo antitumor activity against p-388 lymphocytic leukemia in mice at 12.5 mg/kg (Duplicate value); summary of the method: as §1
Schistosoma mansoni [5] = assay: Incorporation of 6.3 M*10e6 [3H]uridine in hycanthone(HC) sensitive Schistosoma mansoni
Schistosoma mansoni [6] = assay: Incorporation of 1.3 M *10e6 [3H]uridine in hycanthone(HC) sensitive Schistosoma mansoni
Mus musculus [7] = assay: In vivo antitumor activity against p-388 lymphocytic leukemia in mice at 25 mg/kg (Duplicate value); summary of the method: as §1
Mus musculus [8] = assay: In vivo antitumor activity against p-388 lymphocytic leukemia in mice at 50 mg/kg; summary of the method: as §1
Schistosoma mansoni [9] = assay: Day 50% survival of worms in culture of HC sensitive Schistosoma mansoni
Mus musculus [10] = assay: In vivo antitumor activity against p-388 lymphocytic leukemia in mice at 3.12 mg/kg; summary of the method: as §1
Schistosoma mansoni [11] = assay: Incorporation of 1.1 M *10e6 [3H]uridine in hycanthone(HC) resistant Schistosoma mansoni; summary of the method: as §2
Schistosoma mansoni [12] = assay: Incorporation of 1.1 M *10e6 [3H]uridine in hycanthone(HC) sensitive Schistosoma mansoni
Mus musculus [13] = assay: In vivo antitumor activity against p-388 lymphocytic leukemia in mice at 1.50 mg/kg; details: dose 1.5 mg/kg; summary of the method: as §1
Mus musculus [14] = assay: In vivo antitumor activity against p-388 lymphocytic leukemia in mice at 6.25 mg/kg; summary of the method: as §1
Schistosoma mansoni [15] = assay: Incorporation of 5.5 M*10e6 [3H]uridine in hycanthone(HC) resistant Schistosoma mansoni; summary of the method: as §2
Schistosoma mansoni [16] = assay: Incorporation of 5.5 M*10e6 [3H]uridine in hycanthone(HC) sensitive Schistosoma mansoni
Schistosoma mansoni [17] = assay: Incorporation of 0.9 M *10e6 [3H]uridine in hycanthone(HC) resistant Schistosoma mansoni; summary of the method: as §2
Schistosoma mansoni [18] = assay: Incorporation of 4.5M*10e6 [3H]uridine in hycanthone(HC) resistant Schistosoma mansoni; summary of the method: as §2
Schistosoma mansoni [19] = assay: Incorporation of 0.9 M *10e6 [3H]uridine in hycanthone(HC) sensitive Schistosoma mansoni
Schistosoma mansoni [20] = assay: Incorporation of 4.5 M*10e6 [3H]uridine in hycanthone(HC) sensitive Schistosoma mansoni
Schistosoma mansoni [21] = assay: Incorporation of 5M*10e6 [3H]uridine in hycanthone(HC) resistant Schistosoma mansoni; summary of the method: as §2
Schistosoma mansoni [22] = assay: Incorporation of 1 M *10e6 [3H]uridine in hycanthone(HC) resistant Schistosoma mansoni; summary of the method: as §2
Schistosoma mansoni [23] = assay: Incorporation of 1 M *10e6 [3H]uridine in hycanthone(HC) sensitive Schistosoma mansoni
Schistosoma mansoni [24] = assay: Incorporation of 5M*10e6 [3H]uridine in hycanthone(HC) sensitive Schistosoma mansoni
Mus musculus [25] = assay: In vivo antitumor activity against p-388 lymphocytic leukemia in mice at 1.5 mg/kg; summary of the method: as §1
Mus musculus [26] = assay: In vivo antitumor activity against p-388 lymphocytic leukemia in mice at 12.5 mg/kg; summary of the method: as §1

`CCN(CC)CCNc1ccc(COC(C)=O)c2sc3ccccc3c(=O)c12` was tested, and the T/C (Mus musculus [1]) was 123%, the Control (Schistosoma mansoni [2]) was 19% and the Effect (Schistosoma mansoni [3]) was >15 days and 7 days. The T/C (Mus musculus [4]) was 129%, the Control (Schistosoma mansoni [5]) was 4% and the Control (Schistosoma mansoni [6]) was 13%. For the same compound, the T/C (Mus musculus [7]) was 125%, the T/C (Mus musculus [8]) was 118% and the Effect (Schistosoma mansoni [9]) was 7 days.
Work on `CCCNC(=O)OCc1ccc(NCCN(CC)CC)c2c(=O)c3ccccc3sc12` yielded a T/C (Mus musculus [10]) of 117%, a Control (Schistosoma mansoni [11]) of 100% and a Control (Schistosoma mansoni [12]) of 40%. For the same compound, the T/C (Mus musculus [13]) was 99%, the T/C (Mus musculus [14]) was 134% and the Effect (Schistosoma mansoni [9]) was >12 days and 10 days. It also gave a Control (Schistosoma mansoni [15]) of 56% and a Control (Schistosoma mansoni [16]) of 22%.
In the case of `CCN(CC)CCNc1ccc(COC(=O)c2cc([N+](=O)[O-])cc([N+](=O)[O-])c2)c2sc3ccccc3c(=O)c12`, the Control (Schistosoma mansoni [17]) was 95%, the Effect (Schistosoma mansoni [3]) was >17 days and the Control (Schistosoma mansoni [18]) was 105%. The Control (Schistosoma mansoni [19]) was 50%, the Control (Schistosoma mansoni [20]) was 0% and the Effect (Schistosoma mansoni [9]) was 7 days.
`CCN(CC)CCNc1ccc(COC(=O)Nc2ccccc2)c2sc3ccccc3c(=O)c12` was tested, and the Control (Schistosoma mansoni [21]) was 32%, the Control (Schistosoma mansoni [22]) was 33% and the Effect (Schistosoma mansoni [3]) was 12 days. The Control (Schistosoma mansoni [23]) was 18%, the Control (Schistosoma mansoni [24]) was 7% and the T/C (Mus musculus [14]) was 111%. The Effect (Schistosoma mansoni [9]) was 8 days.
Work on `CNC(=O)OCc1ccc(NCCN(C)C)c2c(=O)c3cc(O)ccc3sc12` yielded a T/C (Mus musculus [10]) of 130, a T/C (Mus musculus [25]) of 134 and a T/C (Mus musculus [14]) of 127. For the same compound, the T/C (Mus musculus [26]) was 112.
